Reference: ChEMBL document CHEMBL6083205, “A comprehensive apoptotic assessment of niloticin in cervical cancer cells: a tirucallane-type triterpenoid from Aphanamixis polystachya (Wall.) Parker” (RSC Med Chem, 2024)

Test system: HeLa
Experiment: Antiproliferative activity against human HeLa cells assessed as inhibition of cell growth incubated for 24 hrs by MTT assay
Type: functional, cell-based
Method in brief: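 Cells kept in DMEM with 10% FBS and 1% antibiotic-antimycotic at 37 °C and 5% CO2. Seeded at 8 × 10^3 cells per 100 μL and left 24 h, then exposed 24 h to 5, 10, 20, 50 or 100 μM. MTT at 0.5 mg/mL in HBSS was added for 2–4 h at 37 °C in the dark. Formazan was dissolved in DMSO, A570 was read, and IC50 was derived.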

| SMILES | IC50 |
| --- | --- |
| C[C@@H](C[C@@H](O)[C@H](O)C(C)(C)O)[C@@H]1CC[C@]2(C)C3=CC[C@H]4C(C)(C)C(=O)CC[C@]4(C)[C@H]3CC[C@@]12C | > 100 µM |
| C=C(C)[C@@H](O)[C@H](O)C[C@H](C)[C@@H]1CC[C@]2(C)C3=CC[C@H]4C(C)(C)C(=O)CC[C@]4(C)[C@H]3CC[C@@]12C | > 100 µM |
| C[C@@H](C[C@@H](O)[C@@H](O)C(C)(C)O)[C@@H]1CC[C@]2(C)C3=CC[C@H]4C(C)(C)C(=O)CC[C@]4(C)[C@H]3CC[C@@]12C | 51.9 µM |
